Experimental data pooled from the literature.
Protocols differ between the studies behind these lines.
AMY2: Pancreatic alpha-amylase (AMY2, Sus scrofa, UniProt P00690)
D14: D14 (Arabidopsis thaliana, UniProt Q9SQR3)
EIF2AK3: Eukaryotic translation initiation factor 2-alpha kinase 3 (EIF2AK3, Homo sapiens, UniProt Q9NZJ5)

SMILES | target | assay | conditions | quantity | value
O=c1cc(-c2ccc(O)cc2)oc2c(Br)c(O)c(Br)c(O)c12 | AMY2 | enzyme activity, inhibitor | 50 µM, 30 min | inhibition | 68.2%
COc1ccc2oc(-c3ccc4nc(N)oc4c3)c/c(=N\c3ccccc3NC(=O)CCN)c2c1 | Receptor-interacting serine/threonine-protein kinase 1 (RIPK1, Homo sapiens, UniProt Q13546) | binding | 1 µM | remaining binding | 110%
CC1=C(/C=C/C(C)=C/C=O)C(C)(C)CCC1 | D14 | thermal stability, DSF | 50 µM | ΔTm | -3.82 °C
Cc1cc(F)cc2c(CCC(=O)N[C@@H]3C(=O)NC[C@H]3O)c(-c3ccc(F)cc3)[nH]c12 | Muscarinic acetylcholine receptor M2 (CHRM2, Homo sapiens, UniProt P08172) | cell-free assay | 10 µM | inhibition | -4%
CC(=O)/C=C/C=C(C)/C=C/C1=C(C)CC(O)CC1(C)C (stereo in doubt) | D14 | thermal stability, DSF | 1 µM | ΔTm | 0.09 °C
O=c1c(O)c(-c2ccc(O)c(O)c2)oc2cc(O)cc(O)c12 | AMY2 | enzyme activity, inhibitor | 50 µM | inhibition | 94.1%
C1=C/COCc2cc(ccc2OCCN2CCCC2)Nc2nccc(n2)-c2cccc(c2)COC/1 | Serine/threonine-protein kinase Nek7 (NEK7, Homo sapiens, UniProt Q8TDX7) | binding | 0.1 µM | remaining binding | 40%
Cc1cc(O)c(-c2ccc([C@@H](C)CN(C)C)cc2)c2c1[nH]c(=O)c1sccc12 | EIF2AK3 | enzyme activity, inhibitor | 0.1 µM | inhibition | -7.06%
CC(=O)/C=C/C=C(C)/C=C/C1=C(C)CCCC1(C)C | D14 | thermal stability, DSF | 50 µM | ΔTm | 1.3 °C
C#Cc1cc(-c2cc(Nc3nc(N[C@@H](C)c4ccc(F)cn4)ncc3Cl)n[nH]2)ccc1C=O | EIF2AK3 | enzyme activity, inhibitor | 0.2 µM | inhibition | 16.5%
COc1cc(O)c2c(c1)O[C@H](c1ccccc1)CC2=O | AMY2 | enzyme activity, inhibitor | 50 µM, 30 min | inhibition | 12.7%
CCCCC(=O)Nc1ccc(-c2ccc3ncn(CCC)c(=O)c3c2)cn1 | Ephrin type-A receptor 5 (EPHA5, Homo sapiens, UniProt P54756) | binding, competition with immobilised ligand | 0.5 µM | remaining binding | 84%
O=c1c(O)c(-c2ccc(O)cc2)oc2c(Br)c(O)c(Br)c(O)c12 | AMY2 | enzyme activity, inhibitor | 50 µM, 30 min | inhibition | 100%
CC1=CC(O/C=C2/C(=O)OC3c4ccccc4CC23)OC1=O (racemic) | D14 | thermal stability | 50 µM | ΔTm | -7.73 °C
COc1ccc([C@@H]2CC(=O)c3c(O)cc(O)cc3O2)cc1O | AMY2 | enzyme activity, inhibitor | 50 µM, 30 min | inhibition | 30.3%
CC1=C(/C=C/C(C)=C/C=O)C(C)(C)C[C@H](O)C1 | D14 | thermal stability, DSF | 10 µM | ΔTm | 0.16 °C
O=c1c(O)c(-c2ccc(O)cc2)oc2cc(O)cc(O)c12 | AMY2 | enzyme activity, inhibitor | 50 µM, 30 min | inhibition | 88.9%
Cc1cc(S(=O)(=O)N[C@H]2CC[C@H](CN3CCN(c4ccc(C5CCC(=O)NC5=O)cc4F)CC3)CC2)ccc1Nc1ncc(C(F)(F)F)c(N2CCC[C@](C)(O)C2)n1 (stereo partly drawn) | Cyclin-dependent kinase 4, with cyclin D1 (CDK4, Homo sapiens, UniProt P11802) | binding, competition with immobilised ligand | 1 µM | remaining binding | 75%
